Assay [1] in a line: reducers of endogenous Her2 protein level, primary screen, SKBR3 breast tumor cells, AlphaScreen, ATP viability (AID 461;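 active = Her2 level under about 52% in both replicate screens, with viability over 70% of control, limit read from the data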;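 as to Her2 level: lower value means less Her2 protein in the cells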;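 as to viability: percent of carrier control wells set as 100% viability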). As to conditions: 18-24 h, measured here: SKBR3 viability, ATP luminescence, at 10 µM. On the technique in general: In Alpha technology, singlet oxygen from a donor bead excites a nearby acceptor bead.
Assay [2] concerns the target Receptor tyrosine-protein kinase erbB-2 (Homo sapiens) (UniProt P04626). The description is as above. As to conditions: 18-24 h, at 10 µM, stronger effect = lower value.
The nature of assay [3]: SK-BR-3 cell growth inhibitors, pilot screen, 24 h, human (AID 572;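 active = viability at or below 10% of carrier control in both of two separate runs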;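 also: compound exposure lasted between 18 and 24 h rather than exactly 24 h; 100% = carrier-treated control wells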). As to conditions: SK-BR-3 viability, CellTiter-Glo luminescence, at 10 µM, stronger effect = lower value. Background: In ATP-based viability assays light output follows the ATP content of the culture.
Assay [4] is described as follows: HUVEC growth inhibition – cell-based, human, primary screen (AID 575;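 active = viability at or below 30% in both replicate assays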;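 also: 100% = median of untreated cell wells with 0.1% DMSO on each plate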). As to conditions: HUVEC proliferation, CellTiter-Glo luminescence, 72 h; at 10 µM; stronger effect = lower value. The essentials: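 Assay system: Primary human umbilical vein endothelial cells | Quantity: 1250 cells per well | Medium: Supplemented EBM, 2% fetal bovine serum | Detection: CellTiter-Glo luminescence measuring cellular ATP | Read-out: % viability vs DMSO wells | Plate: Collagen-coated 384-well format | Times: 72 h exposure, 37 °C, 5% CO2, 30 min RT equilibration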

Assay [5] is described as follows: growth inhibitors of H69AR lung tumor, primary screen, human, duplicate replicates (AID 580;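 active = viability at or under a set limit in both replicates, limit being median viability minus 3 SD, cut at about 48% in these data, passing the limit was not always enough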;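 also: 100% = mean luminescence of untreated wells and 0% = no signal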). As to conditions: H69AR lung tumor cells viability, ATP luminescence, 72 h; at 10 µM; stronger effect = lower value.
Assay [6] is described as follows: reversal of MRP1-mediated doxorubicin resistance, pilot screen, H69AR cells, doxorubicin co-treatment (AID 601;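 active = viability loss from added drug above about 55%, and viability with drug at most 40%, in both replicates, limit read from the data, passing the limit was not always enough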). As to conditions: CellTiter-Glo, 72 h, at 10 µM; for differential viability (reversal): stronger effect = higher value.
A short description of assay [7]: 384-well plate pilot, post-Golgi transport modulator project, inhibition of yeast transport mutant growth (AID 636; in the data active = inhibition above about 31%). As to conditions: absorbance 615 nm, about 18 h, stronger effect = higher value.
The nature of assay [8]: growth suppression of yeast trafficking mutant, preliminary HTS, modulators of trafficking downstream of Golgi apparatus project, 1536-format plate, OD 615 nm (AID 637). As to conditions: yeast transport mutant growth, absorbance 615 nm, 18 h; stronger effect = higher value.
The mark [9] stands for this setting: H69AR cells + 2 uM doxorubicin, measured here: viability with 2 uM doxorubicin, stronger effect = lower value.
Setting [10] is: H69AR cells, compound alone cytotoxicity.

Activity calls are given as the source filed them. Rule as the data show it, unless noted: active = inhibition above about 30%; inactive = the rest.

We go through 14 molecules from PubChem BioAssay.

Receptor tyrosine-protein kinase erbB-2 (Homo sapiens), sequence (P04626 whole entry, looked up): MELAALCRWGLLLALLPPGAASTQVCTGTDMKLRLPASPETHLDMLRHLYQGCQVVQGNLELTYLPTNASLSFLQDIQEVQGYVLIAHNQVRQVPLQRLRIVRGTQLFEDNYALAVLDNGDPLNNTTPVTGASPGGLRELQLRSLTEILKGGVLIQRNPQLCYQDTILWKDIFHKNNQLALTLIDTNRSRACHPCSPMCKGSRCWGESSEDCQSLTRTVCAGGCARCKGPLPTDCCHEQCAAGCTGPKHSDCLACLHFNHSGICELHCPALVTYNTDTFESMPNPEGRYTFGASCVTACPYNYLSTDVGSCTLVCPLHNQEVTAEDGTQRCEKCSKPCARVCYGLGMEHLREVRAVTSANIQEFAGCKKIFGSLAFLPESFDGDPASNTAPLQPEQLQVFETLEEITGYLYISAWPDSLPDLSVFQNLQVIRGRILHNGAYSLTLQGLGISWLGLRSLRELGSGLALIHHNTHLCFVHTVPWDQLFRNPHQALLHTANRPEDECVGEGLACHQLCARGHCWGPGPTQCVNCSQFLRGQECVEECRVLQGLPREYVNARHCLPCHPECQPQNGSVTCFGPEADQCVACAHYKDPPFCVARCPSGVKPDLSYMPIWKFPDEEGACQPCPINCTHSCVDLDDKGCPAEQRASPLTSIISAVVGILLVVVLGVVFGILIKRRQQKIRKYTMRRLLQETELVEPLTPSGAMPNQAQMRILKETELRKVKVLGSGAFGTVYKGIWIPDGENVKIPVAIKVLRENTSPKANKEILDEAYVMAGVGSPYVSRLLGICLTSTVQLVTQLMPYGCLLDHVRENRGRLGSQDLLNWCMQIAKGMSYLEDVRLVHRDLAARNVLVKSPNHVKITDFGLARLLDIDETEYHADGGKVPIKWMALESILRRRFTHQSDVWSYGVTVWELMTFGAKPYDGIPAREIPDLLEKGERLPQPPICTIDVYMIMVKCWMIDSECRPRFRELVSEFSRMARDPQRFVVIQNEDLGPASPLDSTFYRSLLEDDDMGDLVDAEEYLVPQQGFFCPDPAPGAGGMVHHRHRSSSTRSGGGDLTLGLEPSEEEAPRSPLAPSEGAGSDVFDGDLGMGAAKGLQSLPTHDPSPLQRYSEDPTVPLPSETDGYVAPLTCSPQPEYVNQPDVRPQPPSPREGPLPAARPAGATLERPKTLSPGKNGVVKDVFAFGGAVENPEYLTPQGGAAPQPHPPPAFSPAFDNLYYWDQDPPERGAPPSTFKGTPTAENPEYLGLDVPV

Turning to `c1ccn2c(SCc3cn4ccsc4n3)nnc2c1`, the viability in assay [1] is 104%; in assay [3] it was 104% (inactive); in assay [4] it was 104% (inactive); in assay [5], 110% (inactive); in assay [6] (setting [9]) it was 95.7%; in assay [6] (setting [10]) it was 110%. For the same molecule, in assay [2], the Her2 level is 93.5% (inactive). For the same molecule, the differential viability (reversal) in assay [6] (H69AR cells + 2 uM doxorubicin) is 14% (inactive). Further, the inhibition in assay [7] is -8.49% (inactive); in assay [8] it was 3.49% (inactive).
On to `OCCN1CCN(CC(O)COc2ccc3ccccc3c2)CC1` (stereo not given), for which the viability was 88.5% in assay [1]; 88.5% (inactive) in assay [3]; 92.8% (inactive) in assay [4]; 102% (inactive) in assay [5]; 92.3% in assay [6] (setting [9]); 102% in assay [6] (setting [10]). Moreover, the Her2 level in assay [2] is 82% (inactive). In assay [6] (H69AR cells + 2 uM doxorubicin), the differential viability (reversal) was 10% (inactive). The inhibition in assay [7] is -4.8% (inactive); in assay [8], 5.25% (inactive).
`COc1ccc(C2/C(=C(/O)c3ccccc3)C(=O)C(=O)N2C)cc1` (stereo not given): the viability in assay [1] was 102%; in assay [3], 102% (inactive); in assay [4] it was 107% (inactive); in assay [5] it was 101% (inactive); in assay [6] (setting [9]), 98.1%; in assay [6] (setting [10]), 101%. Moreover, in assay [2], the Her2 level was 83.5% (inactive). For the same molecule, the differential viability (reversal) in assay [6] (H69AR cells + 2 uM doxorubicin) is 3% (inactive). Also, the inhibition in assay [7] is -7.84% (inactive); in assay [8], 1.97% (inactive).
Consider `Cc1cc(C)cc(N2CCCn3c2nc2c3c(=O)n(CCN3CCOCC3)c(=O)n2C)c1`, for which the viability is 101% in assay [1]; 101% (inactive) in assay [3]; 97.2% (inactive) in assay [4]; 83.3% (inactive) in assay [5]; 83.3% in assay [6] (setting [9]); 83.3% in assay [6] (setting [10]). The Her2 level in assay [2] is 81% (inactive). Besides, in assay [6] (H69AR cells + 2 uM doxorubicin), the differential viability (reversal) was -0.035% (inactive). For the same molecule, the inhibition was -7.2% (inactive) in assay [7] and -3.44% (inactive) in assay [8].
As for `O=C1CCCCCN1CSc1nc2ccccc2s1`, the viability was 123% in assay [1]; 123% (inactive) in assay [3]; 80.5% (inactive) in assay [4]; 88% (inactive) in assay [5]; 83.3% in assay [6] (setting [9]); 88% in assay [6] (setting [10]). For the same molecule, in assay [2], the Her2 level is 101% (inactive). Also, the differential viability (reversal) in assay [6] (H69AR cells + 2 uM doxorubicin) is 4.73% (inactive). Besides, the inhibition in assay [7] was -5.45% (inactive); in assay [8], -2.62% (inactive).
With `CCOc1cc(C)c(Cl)cc1S(=O)(=O)N(C)C`, the viability is 106% in assay [1]; 106% (inactive) in assay [3]; 103% (inactive) in assay [4]; 95.4% (inactive) in assay [5]; 86.6% in assay [6] (setting [9]); 95.4% in assay [6] (setting [10]). For the same molecule, the Her2 level in assay [2] is 90.5% (inactive). In addition, the differential viability (reversal) in assay [6] (H69AR cells + 2 uM doxorubicin) is 8.76% (inactive). The inhibition is -3.03% (inactive) in assay [7] and -2.1% (inactive) in assay [8].
For `CCc1cccc(NS(=O)(=O)c2c(C)n[nH]c2C)c1`, the viability was 92% in assay [1]; 92% (inactive) in assay [3]; 110% (inactive) in assay [4]; 107% (inactive) in assay [5]; 93.5% in assay [6] (setting [9]); 107% in assay [6] (setting [10]). The Her2 level in assay [2] is 96% (inactive). In addition, in assay [6] (H69AR cells + 2 uM doxorubicin), the differential viability (reversal) is 13.2% (inactive). For the same molecule, the inhibition is -6.05% (inactive) in assay [7] and -5.08% (inactive) in assay [8].
As to `Cc1nc(SCc2ccc(Br)cc2)[nH]c(=O)c1C`, the viability in assay [1] is 83.5%; in assay [3] it was 83.5% (inactive); in assay [4], 60.7% (inactive); in assay [5] it was 92.1% (inactive); in assay [6] (setting [9]) it was 82.4%; in assay [6] (setting [10]), 92.1%. Besides, the Her2 level in assay [2] was 85.5% (inactive). The differential viability (reversal) in assay [6] (H69AR cells + 2 uM doxorubicin) is 9.71% (inactive). Further, the inhibition in assay [7] was -5.14% (inactive); in assay [8] it was 0.82% (inactive).
In the case of `COc1ccc(C2C(=O)N(C3CCCCC3)CC(=O)N2Cc2ccco2)cc1` (stereo not given), the viability in assay [1] was 110%; in assay [3], 110% (inactive); in assay [4], 95.9% (inactive); in assay [5], 97.7% (inactive); in assay [6] (setting [9]), 79.5%; in assay [6] (setting [10]) it was 97.7%. Moreover, in assay [2], the Her2 level is 91.5% (inactive). For the same molecule, in assay [6] (H69AR cells + 2 uM doxorubicin), the differential viability (reversal) is 18.2% (inactive). The inhibition in assay [7] is -6.67% (inactive); in assay [8] it was 1.45% (inactive).
Regarding `Cc1nc(-c2cnn(-c3ccccc3)c2)c2cc(C)oc2n1`, the viability in assay [1] was 74.5%; in assay [3] it was 74.5% (inactive); in assay [4], 67.2% (inactive); in assay [5], 90.7% (inactive); in assay [6] (setting [9]) it was 87.4%; in assay [6] (setting [10]), 90.7%. For the same molecule, the Her2 level in assay [2] is 76% (inactive). Moreover, the differential viability (reversal) in assay [6] (H69AR cells + 2 uM doxorubicin) was 3.27% (inactive). The figures for the inhibition in assay [7] and in assay [8] were -2.11% (inactive) and 3.28% (inactive), respectively.
Turning to `CN(C1CCCCC1)S(=O)(=O)c1ccc(NC(=O)c2ccco2)cc1`, the viability is 91.5% in assay [1]; 91.5% (inactive) in assay [3]; 80.4% (inactive) in assay [4]; 99.3% (inactive) in assay [5]; 95.1% in assay [6] (setting [9]); 99.3% in assay [6] (setting [10]). The Her2 level in assay [2] is 91.5% (inactive). Also, the differential viability (reversal) in assay [6] (H69AR cells + 2 uM doxorubicin) was 4.14% (inactive). The values for the inhibition in assay [7] and in assay [8] were -5.26% (inactive) and -0.67% (inactive), respectively.
On to `Cn1c(CCNC(=O)c2ccco2)nc2cc(NC(=O)C3CCCCC3)ccc21`, for which the viability in assay [1] was 101%; in assay [3], 101% (inactive); in assay [4], 78.3% (inactive); in assay [5] it was 84.5% (inactive); in assay [6] (setting [9]) it was 82.5%; in assay [6] (setting [10]), 84.5%. Also, the Her2 level in assay [2] was 114% (inactive). In assay [6] (H69AR cells + 2 uM doxorubicin), the differential viability (reversal) is 2.02% (inactive). Moreover, the inhibition in assay [7] was -8.49% (inactive); in assay [8] it was -1.59% (inactive).
On to `CCC(=O)N1CCN=C1SCc1ccc(Cl)cc1`, for which the viability is 90% in assay [1]; 90% (inactive) in assay [3]; 77.3% (inactive) in assay [4]; 95.1% (inactive) in assay [5]; 84.3% in assay [6] (setting [9]); 95.1% in assay [6] (setting [10]). Further, in assay [2], the Her2 level is 93.5% (inactive). For the same molecule, the differential viability (reversal) in assay [6] (H69AR cells + 2 uM doxorubicin) is 10.8% (inactive). Further, the inhibition in assay [7] is 1.04% (inactive); in assay [8], 31.5% (active).
Consider `CN1CCN(CCCNC(=O)C2CC(=O)N(C3CCCCC3)C2)CC1` (stereo not given), for which the viability in assay [1] is 106%; in assay [3], 106% (inactive); in assay [4], 88.8% (inactive); in assay [5] it was 91.4% (inactive); in assay [6] (setting [9]) it was 95.2%; in assay [6] (setting [10]), 91.4%. Besides, the Her2 level in assay [2] was 90% (inactive). In addition, the differential viability (reversal) in assay [6] (H69AR cells + 2 uM doxorubicin) is -3.83% (inactive). Also, the results for the inhibition in assay [7] and in assay [8] were -4.47% (inactive) and 3.06% (inactive), respectively.

What is called viability is a read-out of living cells in per cent, often relative to untreated cells. What is called inhibition is the drop in the measured response relative to a control, in per cent.
